Source: ChEMBL document CHEMBL4138104, “Indole carboxylic acid esters of melampomagnolide B are potent anticancer agents against both hematological and solid tumor cells” (Eur J Med Chem, 2017)
Calls of active or inactive are those of the source. The rule behind the calls is not given here.

Legend:
[1] = Induction of apoptosis in AML03 cells isolated from acute myelogenous leukemia patient after 24 hrs by annexin V/7-AAD/propidium iodide staining-based flow cytometric method; assay type: functional, cell-based; conditions: Homo sapiens
Summary of the method: (§1)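 Primary AML specimens from consenting patients were Ficoll-separated and some were cryopreserved. Cells were held 1 h in serum-free IMDM with 20% BIT 9500, LDL and beta-mercaptoethanol before drug. Drugs were diluted from DMSO stock into PBS, final DMSO ≤0.5%. Dosing was 0.5–10 μM for 24 h. Annexin V/7-AAD flow cytometry scored double-negative (non-apoptotic) cells, normalized to vehicle, in triplicate, and EC50 came from dose-response curves.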

[2] = Induction of apoptosis in AML04 cells isolated from acute myelogenous leukemia patient after 24 hrs by annexin V/7-AAD/propidium iodide staining-based flow cytometric method; assay type: functional, cell-based; conditions: Homo sapiens; summary of the method: as §1
[3] = Induction of apoptosis in AML02 cells isolated from acute myelogenous leukemia patient after 24 hrs by annexin V/7-AAD/propidium iodide staining-based flow cytometric method; assay type: functional, cell-based; conditions: Homo sapiens; summary of the method: as §1
HOP-62 = experiment: Growth inhibition of human HOP62 cells incubated for 48 hrs by sulforhodamine B assay; assay type: functional; conditions: HOP-62, 48 h
Summary of the method: (§2)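 NCI-60 screen. Compounds were dosed at five concentrations spanning 10^-4 to 10^-8 M for 48 h at 37 °C. Cells were TCA-fixed, stained with 0.4% SRB and read at 515 nm against time-zero and vehicle controls. GI50 is the concentration giving a 50% reduction in net protein increase.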

CAKI-1 = experiment: Growth inhibition of human Caki1 cells incubated for 48 hrs by sulforhodamine B assay; assay type: functional; conditions: CAKI-1, 48 h; summary of the method: as §2
IGROV-1 = experiment: Growth inhibition of human IGROV1 cells incubated for 48 hrs by sulforhodamine B assay; assay type: functional; conditions: IGROV-1, 48 h; summary of the method: as §2
SNB-75 = experiment: Growth inhibition of human SNB75 cells incubated for 48 hrs by sulforhodamine B assay; assay type: functional; conditions: SNB-75, 48 h
Summary of the method: (§3)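 NCI-60 screen run at NCI. Cells grown in RPMI medium with 5% FBS and 2 mM L-glutamine, plated at 5,000–40,000 cells/well, and preincubated 24 h at 37 °C. Time-zero plates were TCA-fixed. Compounds came from DMSO stocks and were tested at five concentrations from 10^-4 to 10^-8 M for 48 h. Cells were then TCA-fixed, stained with 0.4% SRB, and OD read at 515 nm. GI50 is the concentration giving a 50% reduction in net protein increase versus control.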

OVCAR-3 = experiment: Growth inhibition of human OVCAR3 cells incubated for 48 hrs by sulforhodamine B assay; assay type: functional; conditions: OVCAR-3, 48 h; summary of the method: as §2
NCI-H522 = experiment: Growth inhibition of human NCI-H522 cells incubated for 48 hrs by sulforhodamine B assay; assay type: functional; conditions: NCI-H522, 48 h; summary of the method: as §2
EKVX = experiment: Growth inhibition of human EKVX cells incubated for 48 hrs by sulforhodamine B assay; assay type: functional; summary of the method: as §2
[4] = Induction of apoptosis in AML01 cells isolated from acute myelogenous leukemia patient after 24 hrs by annexin V/7-AAD/propidium iodide staining-based flow cytometric method; assay type: functional, cell-based; conditions: Homo sapiens, AML01, 24 h; summary of the method: as §1
OVCAR-4 = experiment: Growth inhibition of human OVCAR4 cells incubated for 48 hrs by sulforhodamine B assay; assay type: functional; conditions: OVCAR-4, 48 h; summary of the method: as §2
SR = experiment: Growth inhibition of human SR cells incubated for 48 hrs by sulforhodamine B assay; assay type: functional; summary of the method: as §3
SK-MEL-5 = experiment: Growth inhibition of human SK-MEL-5 cells incubated for 48 hrs by sulforhodamine B assay; assay type: functional; conditions: SK-MEL-5, 48 h; summary of the method: as §2
MDA-MB-435 = experiment: Growth inhibition of human MDA-MB-435 cells incubated for 48 hrs by sulforhodamine B assay; assay type: functional; conditions: MDA-MB-435, 48 h; summary of the method: as §2
TK-10 = experiment: Growth inhibition of human TK10 cells incubated for 48 hrs by sulforhodamine B assay; assay type: functional; conditions: TK-10, 48 h; summary of the method: as §3
SK-MEL-2 = experiment: Growth inhibition of human SK-MEL-2 cells incubated for 48 hrs by sulforhodamine B assay; assay type: functional; conditions: SK-MEL-2, 48 h; summary of the method: as §2
T47D = experiment: Growth inhibition of human T47D cells incubated for 48 hrs by sulforhodamine B assay; assay type: functional; summary of the method: as §3
COLO 205 = experiment: Growth inhibition of human COLO205 cells incubated for 48 hrs by sulforhodamine B assay; assay type: functional; conditions: COLO 205, 48 h; summary of the method: as §2
[5] = Potency index, ratio of PTL EC50 to compound EC50 for human M9-ENL1 cells; assay type: functional
Summary of the method: (§4)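 M9-ENL1 AML cells, derived by MLL-ENL transduction of human blood cells, were plated at 10^6 cells/mL in alpha-MEM with 5% human plasma, 20% FBS, SCF, IL-3, IL-7 and FLT3 ligand. Exposure was 24 h. Non-apoptotic (Annexin V/7-AAD double-negative) fraction was normalized to vehicle, in triplicate, to give EC50. PTL and MMB were run as reference controls.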

ACHN = experiment: Growth inhibition of human ACHN cells incubated for 48 hrs by sulforhodamine B assay; assay type: functional; summary of the method: as §2
Rattus norvegicus [6] = species on record: Rattus norvegicus; experiment: Induction of necrosis in rat 9LSF cells at 20 uM after 48 hrs by microscopic analysis; assay type: functional, cell-based
Summary of the method: (§5)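 Rat 9L-SF gliosarcoma cells were grown in DMEM/F12 with 10% iron-supplemented calf serum at 37 °C under 5% CO2. Treatment was applied to 50% confluent monolayers. Cell detachment and necrosis were scored visually by microscopy.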

PC-3 = experiment: Growth inhibition of human PC3 cells incubated for 48 hrs by sulforhodamine B assay; assay type: functional; conditions: PC-3, 48 h; summary of the method: as §2
DU-145 = experiment: Growth inhibition of human DU145 cells incubated for 48 hrs by sulforhodamine B assay; assay type: functional; conditions: DU-145, 48 h; summary of the method: as §2
786-0 = experiment: Growth inhibition of human 786-0 cells incubated for 48 hrs by sulforhodamine B assay; assay type: functional; conditions: 786-0, 48 h; summary of the method: as §2
MDA-MB-231 = experiment: Growth inhibition of human MDA-MB-231/ATCC cells incubated for 48 hrs by sulforhodamine B assay; assay type: functional; conditions: MDA-MB-231, 48 h; summary of the method: as §2
Rattus norvegicus [7] = species on record: Rattus norvegicus; experiment: Induction of cell detachment in rat 9LSF cells at 20 uM after 48 hrs by microscopic analysis; assay type: functional, cell-based; summary of the method: as §5
[8] = Potency index, ratio of melampomagnolide-B EC50 to compound EC50 for human M9-ENL1 cells; assay type: functional; summary of the method: as §4
BT-549 = experiment: Growth inhibition of human BT549 cells incubated for 48 hrs by sulforhodamine B assay; assay type: functional; conditions: BT-549, 48 h; summary of the method: as §2
Hs-578T = experiment: Growth inhibition of human Hs 578T cells incubated for 48 hrs by sulforhodamine B assay; assay type: functional; summary of the method: as §2
MDA-MB-468 = experiment: Growth inhibition of human MDA-MB-468 cells incubated for 48 hrs by sulforhodamine B assay; assay type: functional; conditions: MDA-MB-468, 48 h; summary of the method: as §2
M14 = experiment: Growth inhibition of human M14 cells incubated for 48 hrs by sulforhodamine B assay; assay type: functional; conditions: M14, 48 h; summary of the method: as §2
[9] = Solubility of the compound in water; assay type: physicochemical; conditions: buffer
Rattus norvegicus [10] = species on record: Rattus norvegicus; experiment: Inhibition of colony formation of rat 9LSF cells at 5 to 20 uM after 48 hrs by colony formation assay; assay type: functional
Summary of the method: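 9L-SF cells were seeded in 60 mm dishes to reach 50% confluence (6.65×10^4 cells/cm²) after 24 h. They were treated 48 h with drug serially diluted from DMSO stock (max 0.05% DMSO), then rinsed, trypsinized, counted and seeded in triplicate flasks for colonies. Lethally irradiated (25 Gy) feeders kept density at 2,000 cells/cm². Survival was normalized to control plating efficiency, with three experiments.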

Compound	EC50 [1] [nM]	EC50 [2] [nM]	EC50 [3] [nM]	GI50 (HOP-62) [nM]	GI50 (CAKI-1) [nM]	GI50 (IGROV-1) [nM]	GI50 (SNB-75) [nM]	GI50 (OVCAR-3) [nM]	GI50 (NCI-H522) [nM]	GI50 (EKVX) [nM]	EC50 [4] [µM]	GI50 (OVCAR-4) [nM]	GI50 (SK-MEL-5) [nM]	GI50 (MDA-MB-435) [nM]	GI50 (TK-10) [nM]	GI50 (SK-MEL-2) [nM]	GI50 (T47D) [nM]	GI50 (ACHN) [nM]	GI50 (PC-3) [nM]	GI50 (DU-145) [nM]	further results
C=C1C(=O)O[C@@H]2C3O[C@]3(C)CC/C=C(\C)CC[C@@H]12 (stereo not given in full)	1900	13000	6300	49000	9350	21100	48400	17400	5470	17300	5.2	21500									
C=C1C(=O)O[C@@H]2[C@H]3O[C@]3(C)CC/C=C(/COC(=O)/C=C/c3c[nH]c4ccccc34)CC[C@@H]12	320	1000	910	820		220	170	170	180	230	1.3	200	200	220	270	200	200	200	320	390	GI50 (SR): 270 nM; GI50 (COLO 205): 220 nM; Ratio IC50 [5]: 9; Activity (Rattus norvegicus [6]): Active; GI50 (786-0): 220 nM; GI50 (MDA-MB-231): 170 nM; Activity (Rattus norvegicus [7]): Active; Ratio IC50 [8]: >20; GI50 (BT-549): 170 nM; GI50 (Hs-578T): 0.35 µM; GI50 (MDA-MB-468): 190 nM; GI50 (M14): 220 nM
C=C1C(=O)O[C@@H]2[C@H]3O[C@]3(C)CC/C=C(/COC(=O)c3cc4cc(OC)ccc4[nH]3)CC[C@@H]12	2200	3300	3300	1640	1710	1480		930	700	1500	3	1630	1740	620	1280	1600	1300	810	1830	1030	GI50 (COLO 205): 1180 nM; GI50 (786-0): 1270 nM; GI50 (MDA-MB-231): 1580 nM; Ratio IC50 [8]: 2 - 20; GI50 (BT-549): 1060 nM; GI50 (Hs-578T): 3.09 µM; GI50 (MDA-MB-468): 1130 nM; GI50 (M14): 1270 nM
CN(C)CC1C(=O)O[C@@H]2[C@H]3O[C@]3(C)CC/C=C(/COC(=O)c3cc4ccccc4[nH]3)CC[C@@H]12.O=C(O)/C=C/C(=O)O (stereo not given in full)				2200	1110	2070	3210	350	1220	3360		1360	1850	1280	2120	2100	2110	670	2370	1490	GI50 (SR): 1590 nM; GI50 (COLO 205): 1980 nM; solubility [9]: Soluble; GI50 (786-0): 1710 nM; GI50 (MDA-MB-231): 1740 nM; GI50 (BT-549): 1570 nM; GI50 (Hs-578T): 3.03 µM; GI50 (MDA-MB-468): 1120 nM; GI50 (M14): 1570 nM
C=C1C(=O)O[C@@H]2[C@H]3O[C@]3(C)CC/C=C(/COC(=O)c3cc4ccccc4[nH]3)CC[C@@H]12	2900	2200	2700		1080		1010		750		3.5		1260	760	1390	1920	< 10	340	1420	1210	GI50 (SR): 1080 nM; inhibition (Rattus norvegicus [10]): Active; Activity (Rattus norvegicus [6]): Active; GI50 (786-0): 370 nM; GI50 (MDA-MB-231): 1140 nM; Activity (Rattus norvegicus [7]): Active; Ratio IC50 [8]: 2 - 20; GI50 (BT-549): < 10 nM; GI50 (MDA-MB-468): 300 nM; GI50 (M14): 810 nM
